A short description of series [1]: Metabolic stability in human whole blood assessed as drug degradation measured upto 120 mins by LC-MS/ms analysis. It is filed as ADME, tissue-based. The conditions noted are these: 2 h. In outline:
(§1)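 Pooled human whole blood (K3-EDTA) was spiked to 1 or 5 μM compound. Aliquots taken at 0, 15, 30, 60 and 120 min were quenched in acetonitrile with 0.1% formic acid and internal standard, then analysed by LC-MS/MS. Percent parent remaining is the peak-area ratio versus T = 0; half-life comes from an exponential decay fit.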

Series [2] can be described thus: GSH reactivity in aqueous buffer assessed as GSH adduct formation by measuring corrected intrinsic second order rate constant (K2 corrected) by HPLC analysis. Format: physicochemical. In outline: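 GSH stock diluted to final 15 mM in aqueous buffer (pH 8.0 used, 7.4 too slow), reaction started with inhibitor at final 0.5 mM, 2% v/v DMSO. Incubated at 22 °C and aliquots taken over at least 5–6 half-lives. HPLC with UV 214/254 nm tracked adduct growth and inhibitor loss, fitted mono-exponentially to give pseudo-first-order kobs. kobs was divided by [thiol] and then by the thiolate fraction (pKa 8.7) to give kcorr2. Run in duplicate.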

The target of series [3] is T1, Protein-glutamine gamma-glutamyltransferase (Homo sapiens) (UniProt P21980).
T1 sequence (whole entry): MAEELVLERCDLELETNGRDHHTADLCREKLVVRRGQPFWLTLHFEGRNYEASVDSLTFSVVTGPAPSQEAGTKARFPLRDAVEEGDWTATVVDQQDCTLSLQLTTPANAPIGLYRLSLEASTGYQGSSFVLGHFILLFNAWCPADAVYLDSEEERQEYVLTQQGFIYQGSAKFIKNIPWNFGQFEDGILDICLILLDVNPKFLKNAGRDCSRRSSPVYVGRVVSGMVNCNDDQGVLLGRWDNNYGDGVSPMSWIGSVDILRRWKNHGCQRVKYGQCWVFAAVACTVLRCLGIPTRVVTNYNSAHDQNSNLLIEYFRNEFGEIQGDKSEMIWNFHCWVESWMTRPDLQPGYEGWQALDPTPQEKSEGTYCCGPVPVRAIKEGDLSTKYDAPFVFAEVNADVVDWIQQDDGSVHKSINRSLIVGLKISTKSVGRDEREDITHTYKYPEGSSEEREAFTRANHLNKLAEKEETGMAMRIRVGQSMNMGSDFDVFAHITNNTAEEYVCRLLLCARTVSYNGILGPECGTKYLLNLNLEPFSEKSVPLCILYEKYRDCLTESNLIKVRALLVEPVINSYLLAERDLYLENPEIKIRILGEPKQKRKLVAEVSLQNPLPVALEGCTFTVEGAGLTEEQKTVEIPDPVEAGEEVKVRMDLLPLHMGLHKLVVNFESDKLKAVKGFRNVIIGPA
Nature of the series: Irreversible inhibition of human TG2 using Cbz-Glu-(gamma-p-nitrophenylester)Gly (AL5) as substrate assessed as substrate hydrolysis by measuring observed binding constant incubated for 20 mins by colorimetric assay.

A short description of series [4]: Metabolic stability in pooled cryopreserved human hepatocytes assessed as half-life at 1 uM measured upto 120 mins by LC-MS/MS analysis. It is filed as ADME, cell-based, Hepatocyte. In a few lines: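 Samples were taken at 0, 5, 15, 30, 60 and 120 min, acetonitrile-quenched with internal standard, and analysed by LC-MS/MS. Half-life came from exponential decay of the parent/IS ratio relative to T = 0.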

The nature of series [5]: Metabolic stability in human whole blood assessed as half-life at 1 to 5 uM measured upto 120 mins by LC-MS/MS analysis. Format: ADME, tissue-based. The following applies: dose 1-5 µM. In outline:
as §1

The target of series [6] is T2, Protein-glutamine gamma-glutamyltransferase E (Homo sapiens) (UniProt Q08188).
T2 sequence (whole entry): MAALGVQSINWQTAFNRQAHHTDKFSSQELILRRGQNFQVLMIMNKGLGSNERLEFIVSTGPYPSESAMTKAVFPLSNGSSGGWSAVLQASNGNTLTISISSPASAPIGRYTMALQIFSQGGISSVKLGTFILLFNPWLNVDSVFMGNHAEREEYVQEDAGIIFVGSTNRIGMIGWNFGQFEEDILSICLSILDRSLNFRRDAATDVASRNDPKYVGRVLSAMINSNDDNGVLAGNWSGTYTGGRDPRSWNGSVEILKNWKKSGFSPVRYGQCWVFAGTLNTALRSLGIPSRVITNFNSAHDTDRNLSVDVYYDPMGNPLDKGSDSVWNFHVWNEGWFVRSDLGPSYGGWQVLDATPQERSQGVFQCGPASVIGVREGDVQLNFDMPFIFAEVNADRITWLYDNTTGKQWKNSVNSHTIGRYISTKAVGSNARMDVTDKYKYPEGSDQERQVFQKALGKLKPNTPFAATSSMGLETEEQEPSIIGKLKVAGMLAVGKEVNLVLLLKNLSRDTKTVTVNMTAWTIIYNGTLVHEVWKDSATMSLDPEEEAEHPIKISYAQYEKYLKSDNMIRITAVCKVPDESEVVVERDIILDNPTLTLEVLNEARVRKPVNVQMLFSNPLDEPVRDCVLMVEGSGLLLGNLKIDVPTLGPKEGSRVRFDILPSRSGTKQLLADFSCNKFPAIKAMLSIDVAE
Nature of the series: Reversible inhibition of activated human TG3 using peptidic FRET-quenched probe A101 as substrate by fluorescence based assay relative to control. The following applies: concentration not given here.

In series [7] the target is T3, Coagulation factor XIII A chain (Homo sapiens) (UniProt P00488).
T3 sequence (whole entry): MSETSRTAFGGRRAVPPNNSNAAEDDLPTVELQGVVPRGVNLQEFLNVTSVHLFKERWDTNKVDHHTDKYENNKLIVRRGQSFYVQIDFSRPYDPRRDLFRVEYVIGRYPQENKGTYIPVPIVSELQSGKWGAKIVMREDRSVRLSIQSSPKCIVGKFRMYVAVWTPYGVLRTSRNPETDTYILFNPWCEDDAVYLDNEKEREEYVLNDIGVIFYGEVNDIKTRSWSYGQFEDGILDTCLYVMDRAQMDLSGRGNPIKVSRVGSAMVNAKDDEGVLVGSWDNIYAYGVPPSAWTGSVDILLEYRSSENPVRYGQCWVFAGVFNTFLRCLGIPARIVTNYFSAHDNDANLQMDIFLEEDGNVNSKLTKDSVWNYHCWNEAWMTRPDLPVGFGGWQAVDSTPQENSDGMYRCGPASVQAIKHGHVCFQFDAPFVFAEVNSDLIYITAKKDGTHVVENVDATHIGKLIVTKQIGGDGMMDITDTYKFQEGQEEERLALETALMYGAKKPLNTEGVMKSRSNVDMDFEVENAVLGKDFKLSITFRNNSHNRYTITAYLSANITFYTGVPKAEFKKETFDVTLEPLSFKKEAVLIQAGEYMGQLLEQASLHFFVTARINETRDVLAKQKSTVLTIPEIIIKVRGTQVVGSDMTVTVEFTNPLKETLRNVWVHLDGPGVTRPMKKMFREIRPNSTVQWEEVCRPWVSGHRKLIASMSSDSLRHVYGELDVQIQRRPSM
Briefly: Irreversible inhibition of human factor XIIIa using peptidic FRET-quenched probe A101 as substrate assessed as observed binding constant by fluorescence based assay.

For orientation: half-life means the time needed for the level to fall by half in the phase considered. The term inhibition denotes the drop in the measured response relative to a control, in per cent. The low end stands for little suppression, the high end for strong suppression. Consider `C=CC(=O)NCC(=O)N1CCN(C(=O)C23CC4CC(CC(C4)C2)C3)CC1`, for which the Stability result in series [1] is reported as “Stable”. Besides, the values for the K in series [2], in series [3] and in series [7] were 0.079 10^-3/M/min, 0.5 min⁻¹ and 0.051 min⁻¹, respectively. Further, in series [4], the half-life at 1 µM was more than 2 h. The half-life at up to 5 µM in series [5] was more than 2 h. In series [6], the inhibition was determined as 59.1%.

With `O=C(CCl)NCC(=O)N1CCN(C(=O)C23CC4CC(CC(C4)C2)C3)CC1`, the Stability entry in series [1] is reported as “Stable”. The figures for the K in series [2], in series [3] and in series [7] were 1.48 10^-3/M/min, 0.537 min⁻¹ and 0.013 min⁻¹, respectively. Besides, in series [4], the half-life at 1 µM was more than 2 h. Also, the half-life at up to 5 µM in series [5] was more than 2 h. The same compound displayed an inhibition in series [6] of 41.5%.

(Values after ChEMBL document CHEMBL5230175, “The war on hTG2: warhead optimization in small molecule human tissue transglutaminase inhibitors” (RSC Med Chem, 2023).)
